{"data": "Measurements gathered from unrelated publications", "BRAF": "Serine/threonine-protein kinase B-raf (BRAF, Homo sapiens, UniProt P15056)", "BRAF V600E": "Serine/threonine-protein kinase B-raf (BRAF, Homo sapiens, UniProt P15056, V600E)", "note": "Compare with care: the assays were run in different laboratories."}
{"Structure (SMILES)": "N#Cc1ccccc1CSc1nnc2c(n1)[nH]c1ccccc12", "target": "BRAF", "effect on": "binding", "technique": "competition with immobilised ligand", "concentration": "10 µM", "remaining binding [%]": 94}
{"Structure (SMILES)": "CN1CCN(c2ccc(Nc3nccc(-c4cccc([N+](=O)[O-])c4)n3)cc2C(F)(F)F)CC1", "target": "BRAF V600E", "effect on": "binding", "concentration": "10 µM", "remaining binding [%]": 3.8}
{"Structure (SMILES)": "C[C@@H]1CCN(c2nccc(-c3cnn4ncccc34)n2)C1", "target": "BRAF", "effect on": "binding", "concentration": "1 µM", "remaining binding [%]": 75}
{"Structure (SMILES)": "C[C@@H]1CN(c2ccc3ncc(-c4ccc5[nH]nc(C6CC6)c5c4)n3n2)C[C@H](C)O1", "target": "BRAF", "effect on": "binding", "technique": "competition with immobilised ligand", "concentration": "50 nM", "remaining binding [%]": 91}
{"Structure (SMILES)": "N[C@H]1CCN(c2nccc(-c3cnn4ncccc34)n2)C1", "target": "BRAF V600E", "effect on": "binding", "concentration": "1 µM", "remaining binding [%]": 92}
{"Structure (SMILES)": "COc1ncc2cc3ccccc3nc2c1C#N", "target": "BRAF V600E", "effect on": "cell-free assay", "technique": "competition with immobilised ligand", "concentration": "5 µM", "remaining binding [%]": 100}
{"Structure (SMILES)": "Nc1ncc2c(n1)-c1c([nH]c3ccc(C#CC4CC4)cc13)CCCC2", "target": "BRAF V600E", "effect on": "binding", "technique": "competition with immobilised ligand", "concentration": "1 µM", "remaining binding [%]": 88}
{"Structure (SMILES)": "CN(c1nccc(-c2cnn3ncccc23)n1)C1CC1", "target": "BRAF V600E", "effect on": "binding", "concentration": "1 µM", "remaining binding [%]": 100}
{"Structure (SMILES)": "O=C(NCCCN1CCOCC1)c1ccc(Nc2ncc(Cl)c(-c3ccc(Cl)s3)n2)cc1", "target": "BRAF", "effect on": "binding", "technique": "competition with immobilised ligand", "concentration": "1 µM", "remaining binding [%]": 100}
{"Structure (SMILES)": "c1cnn2ncc(-c3ccnc(N4CCC45COC5)n3)c2c1", "target": "BRAF V600E", "effect on": "binding", "concentration": "1 µM", "remaining binding [%]": 63}
{"Structure (SMILES)": "CCC(=N\\O)/C(C)=C/c1ccc(F)cc1", "target": "BRAF V600E", "effect on": "cell-free assay", "technique": "competition with immobilised ligand", "concentration": "1 µM", "remaining binding [%]": 77}
{"Structure (SMILES)": "O=C(NCC1CCOCC1)c1n[nH]cc1NC(=O)c1c(F)cccc1F", "target": "BRAF V600E", "effect on": "binding", "technique": "competition with immobilised ligand", "concentration": "1 µM", "remaining binding [%]": 100}
{"Structure (SMILES)": "C[C@@H](c1ccc(-n2cnc3c(N)ncnc32)cc1)N1CCc2nn(C)c(Cc3ccccc3)c2C1=O", "target": "BRAF V600E", "effect on": "binding", "technique": "competition with immobilised ligand", "concentration": "0.1 µM", "remaining binding [%]": 76}
{"Structure (SMILES)": "CCN1CCN(Cc2ccc(C(=O)Nc3ccc(C)c(Oc4ccc5c(c4)CC(=O)N5)c3)cc2C(F)(F)F)CC1", "target": "BRAF", "effect on": "binding", "technique": "competition with immobilised ligand", "concentration": "1 µM", "remaining binding [%]": 64}
{"Structure (SMILES)": "CN(C)C(=O)Cn1cc(-c2nc(C3(c4ccc(-c5cnc(N)nc5)cc4)CC3)no2)cn1", "target": "BRAF", "effect on": "cell-free assay", "technique": "competition with immobilised ligand", "concentration": "1 µM", "remaining binding [%]": 88}
{"Structure (SMILES)": "COc1cnc(Nc2cccc(S(N)(=O)=O)c2)nc1N1CCN(c2ccccc2)CC1", "target": "BRAF V600E", "effect on": "binding", "technique": "competition with immobilised ligand", "concentration": "1 µM", "remaining binding [%]": 82}
{"Structure (SMILES)": "F[C@@H]1CCN(c2nccc(-c3cnn4ncccc34)n2)C1", "target": "BRAF V600E", "effect on": "binding", "concentration": "1 µM", "remaining binding [%]": 100}
{"Structure (SMILES)": "O=C(c1ccc(Nc2ncc(Cl)c(-c3ccc(Cl)s3)n2)cc1)N1CCC(N2CCCC2)CC1", "target": "BRAF", "effect on": "binding", "technique": "competition with immobilised ligand", "concentration": "1 µM", "remaining binding [%]": 65}
{"Structure (SMILES)": "Cc1cc(NC(=O)c2cccc(S(F)(F)(F)(F)F)c2)cc(-n2ccn3nc(-c4cccnc4)cc23)c1", "target": "BRAF V600E", "effect on": "cell-free assay", "technique": "competition with immobilised ligand", "concentration": "1 µM", "remaining binding [%]": 24.4}
{"Structure (SMILES)": "CNC(=O)[C@@H]1CC[C@@H](n2c(-c3ccc4cnccc4c3)nc3ccc(C(=O)NCc4cccc(C(N)=O)c4)cc32)C1", "target": "BRAF", "effect on": "binding", "technique": "competition with immobilised ligand", "concentration": "1 µM", "remaining binding [%]": 100}
{"Structure (SMILES)": "Cc1cnc(Nc2ccc(C(=O)N3CCC(N4CCCC4)CC3)cc2)nc1-c1cc2ccccc2s1", "target": "BRAF V600E", "effect on": "binding", "technique": "competition with immobilised ligand", "concentration": "1 µM", "remaining binding [%]": 32}
{"Structure (SMILES)": "O=C(Nc1c[nH]nc1C(=O)NC1CCNCC1)c1cc(F)cc(F)c1", "target": "BRAF", "effect on": "binding", "technique": "competition with immobilised ligand", "concentration": "1 µM", "remaining binding [%]": 100}
{"Structure (SMILES)": "Cc1nc(Cc2cccc(C(F)(F)F)c2)sc1-c1ccc(C(N)=O)nc1", "target": "BRAF V600E", "effect on": "cell-free assay", "technique": "competition with immobilised ligand", "concentration": "1 µM", "remaining binding [%]": 100}
{"Structure (SMILES)": "CN(CCCC(F)(F)F)c1nccc(-c2cnn3ncccc23)n1", "target": "BRAF", "effect on": "binding", "concentration": "1 µM", "remaining binding [%]": 100}
{"Structure (SMILES)": "O=C(NCCCN1CCOCC1)c1ccc(Nc2nccc(-c3cc4ccccc4s3)n2)cc1", "target": "BRAF V600E", "effect on": "binding", "technique": "competition with immobilised ligand", "concentration": "1 µM", "remaining binding [%]": 67}
{"Structure (SMILES)": "c1cncc(-c2cccc(Nc3nccc(NC4CCCCC4)n3)c2)c1", "target": "BRAF V600E", "effect on": "binding", "technique": "competition with immobilised ligand", "concentration": "10 µM", "remaining binding [%]": 52}
{"Structure (SMILES)": "CS(=O)(=O)N1CCCC(NC(=O)[C@H](CCC2CCCCC2)NC(=O)c2ccc(CNc3ncnc4c3nnn4-c3ccccc3)cc2)C1 (stereo partly drawn)", "target": "BRAF", "effect on": "cell-free assay", "technique": "competition with immobilised ligand", "concentration": "0.1 µM", "remaining binding [%]": 81}
{"Structure (SMILES)": "O=C(c1ccc(Nc2nccc(-c3cc4ccccc4s3)n2)cc1)N1CCC(N2CCCC2)CC1", "target": "BRAF", "effect on": "binding", "technique": "competition with immobilised ligand", "concentration": "1 µM", "remaining binding [%]": 38}
{"Structure (SMILES)": "COc1cnc(Nc2cccc(S(N)(=O)=O)c2)nc1N1CCN(c2ccccc2)C(=O)C1", "target": "BRAF", "effect on": "binding", "technique": "competition with immobilised ligand", "concentration": "1 µM", "remaining binding [%]": 87}
{"Structure (SMILES)": "Cc1c(NC(=O)c2cc(C(N)=O)nc3cc(F)ccc23)c(C(F)(F)F)nn1Cc1ccc(C#N)cc1", "target": "BRAF V600E", "effect on": "cell-free assay", "technique": "competition with immobilised ligand", "concentration": "1 µM", "remaining binding [%]": 90}
{"Structure (SMILES)": "C=CC(=O)N1CCC(C(=O)NCC(=O)N2CCN(c3nc(-c4cnc(N)nc4C(F)F)nc(N4CCOCC4)n3)CC2)CC1", "target": "BRAF V600E", "effect on": "binding", "technique": "competition with immobilised ligand", "concentration": "1 µM", "remaining binding [%]": 89}
{"Structure (SMILES)": "CN(C)c1nccc(-c2cnc3ncccn23)n1", "target": "BRAF", "effect on": "binding", "concentration": "1 µM", "remaining binding [%]": 89}
{"Structure (SMILES)": "CN([C@@H]1CCc2c(CC(=O)O)c3cc(S(C)(=O)=O)ccc3n2C1)S(=O)(=O)c1ccc(F)cc1", "target": "BRAF", "effect on": "cell-free assay", "technique": "competition with immobilised ligand", "concentration": "1 µM", "remaining binding [%]": 98}
{"Structure (SMILES)": "O=C(c1ccc(Nc2ncc(Cl)c(-c3cc4ccccc4s3)n2)cc1)N1CCC(N2CCCC2)CC1", "target": "BRAF V600E", "effect on": "binding", "technique": "competition with immobilised ligand", "concentration": "1 µM", "remaining binding [%]": 56}
{"Structure (SMILES)": "Cc1cc(-n2nc(Cc3cc(F)cc(C(F)(F)F)c3)nc2C)ccc1C(N)=O", "target": "BRAF", "effect on": "cell-free assay", "technique": "competition with immobilised ligand", "concentration": "1 µM", "remaining binding [%]": 86}
{"Structure (SMILES)": "CN(C)c1nccc(-c2cnn3ncccc23)n1", "target": "BRAF V600E", "effect on": "binding", "concentration": "1 µM", "remaining binding [%]": 69}
